Data reported in publication PMC3130141 (Archives of Drug Information, 2011).

Experiments:
[1] = system: Japanese patients with advanced solid tumors; assay: Laboratory assessments; assay type: in vivo, human; conditions: for Blood sodium decreased, patients with grade ≥3 abnormal laboratory finding: cut-off <130 mmol/L; for Lymphocyte count decreased, patients with grade ≥3 abnormal laboratory finding / Lymphopenia, patients with grade ≥3 abnormal laboratory finding: cut-off <0.5 × 10^9/L; for Neutropenia, patients with grade ≥3 abnormal laboratory finding: cut-off <1.0 × 10^9/L; for Leukopenia, patients with grade ≥3 abnormal laboratory finding: cut-off <2.0 × 10^9/L; for Hemoglobin decreased, patients with grade ≥3 abnormal laboratory finding: cut-off <8.0 g/dL; for Thrombocytopenia, patients with grade ≥3 abnormal laboratory finding: cut-off <50.0 × 10^9/L; for Weight decreased, patients with grade ≥3 abnormal vital sign: cut-off ≥20% from baseline
[2] = system: Japanese patients with advanced solid tumors; assay: Dose-limiting toxicities and maximum tolerated dose during cycle 1; assay type: in vivo, human; conditions: dose escalation halted at 25 mg
How it was run: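 Open-label dose escalation in sequential cohorts at 10, 15, 20 or 25 mg, given as a 1-h iv infusion on days 1, 8 and 15 of 28-day cycles. DLT: grade 3/4 hemolysis, grade 4 hematologic toxicity, febrile grade 3/4 neutropenia, prolonged diarrhea or vomiting, or other grade 3/4 non-hematologic toxicity (CTCAE v3.0). MTD: highest dose with ≤1 of 6 evaluable patients having a cycle 1 DLT.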

[3] = Plasma pharmacokinetics, non-compartmental analysis; assay type: in vivo, human; conditions: for clearance / AUC(0-inf) / AUC(0-t) / Cmax / MRT / Vd / concentration at 24 h / half-life: human, plasma
How it was run: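 Plasma was sampled pre- and post-dose daily on days 1–8 of cycle 1 and on day 1 of cycle 2, after a 1-h iv infusion. Analysis was non-compartmental: Cmax by inspection; λz by log-linear terminal regression; AUC0–24h by linear trapezoidal rule, extrapolated to infinity via λz; CL as dose/AUC. Values are geometric mean (CV%) per cohort.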

[4] = system: Japanese patients with advanced solid tumors; assay: Efficacy: overall best response by RECIST version 1.0; assay type: in vivo, human
How it was run: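 Investigator-assessed overall best response by RECIST v1.0, with baseline imaging within 28 days before first dose. Re-imaging was on day 29 of cycles 1 and 2 and of subsequent odd-numbered cycles. […] Dosing was a 1-h iv infusion on days 1, 8 and 15 of 28-day cycles (10–25 mg cohorts). Results were summarized descriptively by dose group.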

[5] = system: broad panel of solid and hematologic tumor cell lines; conditions: cited from earlier work
[6] = system: human tumor xenograft models including a primary bladder tumor model and the rituximab-insensitive non-Hodgkin's lymphoma model, DoHH2T53; conditions: cited from earlier work
[7] = system: Western patients with solid tumors; conditions: cited from earlier work
[8] = Cycle 1, Day 8, Total, all doses (N = 18)
[9] = Cycle 1, Day 15, Total, all doses (N = 18)
[10] = Cycle 1, Day 22, Total, all doses (N = 18)

## Cc1ccc(C(=O)N(CCCN)C(c2nc3snc(C)c3c(=O)n2Cc2ccccc2)C(C)C)cc1 (stereo not shown) [AZD4877]
[1]; 10 mg (N = 3)
  Any grade ≥3 finding/vital sign, patients with grade ≥3 abnormal laboratory findings/vital signs: 1 (33) N (%)
  Blood sodium decreased, patients with grade ≥3 abnormal laboratory finding: 0 N (%)
  Lymphocyte count decreased, patients with grade ≥3 abnormal laboratory finding: 0 N (%)
  Lymphopenia, patients with grade ≥3 abnormal laboratory finding: 0 N (%)
  Neutropenia, patients with grade ≥3 abnormal laboratory finding: 1 (33) N (%)
  Leukopenia, patients with grade ≥3 abnormal laboratory finding: 0 N (%)
  Hemoglobin decreased, patients with grade ≥3 abnormal laboratory finding: 0 N (%)
  Thrombocytopenia, patients with grade ≥3 abnormal laboratory finding: 0 N (%)
  Weight decreased, patients with grade ≥3 abnormal vital sign: 0 N (%)
[1]; 15 mg (N = 3)
  Any grade ≥3 finding/vital sign, patients with grade ≥3 abnormal laboratory findings/vital signs: 1 (33) N (%)
  Blood sodium decreased, patients with grade ≥3 abnormal laboratory finding: 0 N (%)
  Lymphocyte count decreased, patients with grade ≥3 abnormal laboratory finding: 0 N (%)
  Lymphopenia, patients with grade ≥3 abnormal laboratory finding: 0 N (%)
  Neutropenia, patients with grade ≥3 abnormal laboratory finding: 1 (33) N (%)
  Leukopenia, patients with grade ≥3 abnormal laboratory finding: 0 N (%)
  Hemoglobin decreased, patients with grade ≥3 abnormal laboratory finding: 0 N (%)
  Thrombocytopenia, patients with grade ≥3 abnormal laboratory finding: 0 N (%)
  Weight decreased, patients with grade ≥3 abnormal vital sign: 0 N (%)
[1]; 20 mg (N = 6)
  Any grade ≥3 finding/vital sign, patients with grade ≥3 abnormal laboratory findings/vital signs: 4 (67) N (%)
  Blood sodium decreased, patients with grade ≥3 abnormal laboratory finding: 1 (17) N (%)
  Lymphocyte count decreased, patients with grade ≥3 abnormal laboratory finding: 0 N (%)
  Lymphopenia, patients with grade ≥3 abnormal laboratory finding: 0 N (%)
  Neutropenia, patients with grade ≥3 abnormal laboratory finding: 3 (50) N (%)
  Leukopenia, patients with grade ≥3 abnormal laboratory finding: 3 (50) N (%)
  Hemoglobin decreased, patients with grade ≥3 abnormal laboratory finding: 0 N (%)
  Thrombocytopenia, patients with grade ≥3 abnormal laboratory finding: 0 N (%)
  Weight decreased, patients with grade ≥3 abnormal vital sign: 1 (17) N (%)
[1]; 25 mg (N = 6)
  Any grade ≥3 finding/vital sign, patients with grade ≥3 abnormal laboratory findings/vital signs: 6 (100) N (%)
  Blood sodium decreased, patients with grade ≥3 abnormal laboratory finding: 0 N (%)
  Lymphocyte count decreased, patients with grade ≥3 abnormal laboratory finding: 1 (17) N (%)
  Lymphopenia, patients with grade ≥3 abnormal laboratory finding: 1 (17) N (%)
  Neutropenia, patients with grade ≥3 abnormal laboratory finding: 5 (83) N (%)
  Leukopenia, patients with grade ≥3 abnormal laboratory finding: 5 (83) N (%)
  Hemoglobin decreased, patients with grade ≥3 abnormal laboratory finding: 1 (17) N (%)
  Thrombocytopenia, patients with grade ≥3 abnormal laboratory finding: 1 (17) N (%)
  Weight decreased, patients with grade ≥3 abnormal vital sign: 0 N (%)
[1]; 25 mg dose cohort
  Patients experiencing grade ≥3 neutropenia: five of six
[1]; Cycle 1, Day 8, 10 mg (N = 3)
  Platelet count, mean (SD): 227.3 (36.7) 10^3/µL
  Total ANC (absolute neutrophil count), mean (SD): 2.00 (0.37) 10^3/µL
  White blood cell count, mean (SD): 4.13 (0.63) 10^3/µL
[1]; Cycle 1, Day 8, 15 mg (N = 3)
  Platelet count, mean (SD): 229.0 (35.9) 10^3/µL
  Total ANC (absolute neutrophil count), mean (SD): 3.23 (1.26) 10^3/µL
  White blood cell count, mean (SD): 5.50 (1.48) 10^3/µL
[1]; Cycle 1, Day 8, 20 mg (N = 6)
  Platelet count, mean (SD): 245.7 (45.5) 10^3/µL
  Total ANC (absolute neutrophil count), mean (SD): 1.81 (0.99) 10^3/µL
  White blood cell count, mean (SD): 2.97 (1.06) 10^3/µL
[1]; Cycle 1, Day 8, 25 mg (N = 6)
  Platelet count, mean (SD): 246.5 (99.7) 10^3/µL
  Total ANC (absolute neutrophil count), mean (SD): 2.00 (0.97) 10^3/µL
  White blood cell count, mean (SD): 3.01 (0.99) 10^3/µL
[1]; [8]
  Platelet count, mean (SD): 240.1 (62.6) 10^3/µL
  Total ANC (absolute neutrophil count), mean (SD): 2.14 (1.01) 10^3/µL
  White blood cell count, mean (SD): 3.60 (1.37) 10^3/µL
[1]; Cycle 1, Day 15, 10 mg (N = 3)
  Platelet count, mean (SD): 203.3 (46.5) 10^3/µL
  Total ANC (absolute neutrophil count), mean (SD): 1.25 (0.27) 10^3/µL
  White blood cell count, mean (SD): 3.59 (0.69) 10^3/µL
[1]; Cycle 1, Day 15, 15 mg (N = 3)
  Platelet count, mean (SD): 217.0 (6.1) 10^3/µL
  Total ANC (absolute neutrophil count), mean (SD): 2.33 (1.62) 10^3/µL
  White blood cell count, mean (SD): 4.66 (2.19) 10^3/µL
[1]; Cycle 1, Day 15, 20 mg (N = 6)
  Platelet count, mean (SD): 265.2 (79.5) 10^3/µL
  Total ANC (absolute neutrophil count), mean (SD): 1.49 (0.82) 10^3/µL
  White blood cell count, mean (SD): 2.82 (1.20) 10^3/µL
[1]; Cycle 1, Day 15, 25 mg (N = 6)
  Platelet count, mean (SD): 184.5 (85.1) 10^3/µL
  Total ANC (absolute neutrophil count), mean (SD): 0.57 (0.50) 10^3/µL
  White blood cell count, mean (SD): 1.58 (0.57) 10^3/µL
[1]; [9]
  Platelet count, mean (SD): 219.9 (73.9) 10^3/µL
  Total ANC (absolute neutrophil count), mean (SD): 1.28 (0.99) 10^3/µL
  White blood cell count, mean (SD): 2.84 (1.55) 10^3/µL
[1]; Cycle 1, Day 22, 10 mg (N = 3)
  Platelet count, mean (SD): 205.0 (54.0) 10^3/µL
  Total ANC (absolute neutrophil count), mean (SD): 1.68 (0.35) 10^3/µL
  White blood cell count, mean (SD): 4.09 (0.66) 10^3/µL
[1]; Cycle 1, Day 22, 15 mg (N = 3)
  Platelet count, mean (SD): 232.0 (7.9) 10^3/µL
  Total ANC (absolute neutrophil count), mean (SD): 2.30 (1.50) 10^3/µL
  White blood cell count, mean (SD): 4.53 (1.70) 10^3/µL
[1]; Cycle 1, Day 22, 20 mg (N = 6)
  Platelet count, mean (SD): 262.2 (48.0) 10^3/µL
  Total ANC (absolute neutrophil count), mean (SD): 1.25 (0.69) 10^3/µL
  White blood cell count, mean (SD): 2.64 (0.69) 10^3/µL
[1]; Cycle 1, Day 22, 25 mg (N = 6)
  Platelet count, mean (SD): 308.7 (117.3) 10^3/µL
  Total ANC (absolute neutrophil count), mean (SD): 1.41 (0.48) 10^3/µL
  White blood cell count, mean (SD): 2.73 (0.68) 10^3/µL
[1]; [10]
  Platelet count, mean (SD): 263.1 (81.1) 10^3/µL
  Total ANC (absolute neutrophil count), mean (SD): 1.55 (0.79) 10^3/µL
  White blood cell count, mean (SD): 3.23 (1.14) 10^3/µL
[1]; Total, all doses (N = 18)
  Any grade ≥3 finding/vital sign, patients with grade ≥3 abnormal laboratory findings/vital signs: 12 (67) N (%)
  Blood sodium decreased, patients with grade ≥3 abnormal laboratory finding: 1 (6) N (%)
  Lymphocyte count decreased, patients with grade ≥3 abnormal laboratory finding: 1 (6) N (%)
  Lymphopenia, patients with grade ≥3 abnormal laboratory finding: 1 (6) N (%)
  Neutropenia, patients with grade ≥3 abnormal laboratory finding: 10 (56) N (%)
  Leukopenia, patients with grade ≥3 abnormal laboratory finding: 8 (44) N (%)
  Hemoglobin decreased, patients with grade ≥3 abnormal laboratory finding: 1 (6) N (%)
  Thrombocytopenia, patients with grade ≥3 abnormal laboratory finding: 1 (6) N (%)
  Weight decreased, patients with grade ≥3 abnormal vital sign: 1 (6) N (%)
[1]; all doses, 18 patients
  Grade ≥3 leukopenia (laboratory finding), patients: 44%
  Grade ≥3 neutropenia (laboratory finding), patients: 56%
[2]
  Maximum tolerated dose (MTD): not defined
[3]; 10-25 mg
  Dose proportionality of exposure: not fully dose proportional
[3]; intravenous, 25 mg
  clearance: 325 to 373 mL/min
[3]; iv, 10 mg
  AUC(0-inf): 447 ng·h/mL
  AUC(0-t): 234 ng·h/mL
  Cmax: 63.4 ng/mL
  MRT: 34.2 h
  Vd: 766 L
  clearance: 373 mL/min
  concentration at 24 h: 4.9 ng/mL
  half-life: 28.7 h
[3]; iv, 15 mg
  AUC(0-inf): 671 ng·h/mL
  AUC(0-t): 424 ng·h/mL
  Cmax: 99.7 ng/mL
  MRT: 22.9 h
  Vd: 512 L
  clearance: 372 mL/min
  concentration at 24 h: 7.8 ng/mL
  half-life: 20.3 h
[3]; iv, 20 mg
  AUC(0-inf): 1430 ng·h/mL
  AUC(0-t): 882 ng·h/mL
  Cmax: 218 ng/mL
  MRT: 22.4 h
  Vd: 314 L
  clearance: 233 mL/min
  concentration at 24 h: 14.9 ng/mL
  half-life: 21.3 h
[3]; iv, 25 mg
  AUC(0-inf): 1280 ng·h/mL
  AUC(0-t): 838 ng·h/mL
  Cmax: 224 ng/mL
  MRT: 22.2 h
  Vd: 432 L
  clearance: 325 mL/min
  concentration at 24 h: 13.6 ng/mL
  half-life: 21.1 h
[4]; all doses
  Patients with complete or partial response: No patients
  Patients with stable disease ≥8 weeks: five of 16
[4]; all doses, stable disease defined as ≥8 weeks
  Overall best response (RECIST): stable disease
[4]; patient with thymus cancer, 20 mg cohort
  Duration of stable disease: ≥ 12 weeks
[5]
  Growth of tumor cell lines: inhibit growth
[6]
  Activity in human tumor xenograft models: activity was observed
[7]; 25 mg, clinical setting
  Monoaster formation (proof of mechanism): evidence of monoaster formation
[7]; 25 mg
  Tolerability in Western patients: acceptable tolerability profile
[7]; 30 mg, parallel US study
  Toxicity at 30 mg: experienced neutropenia
[7]; parallel US study
  Recommended dose for further evaluation: 25 mg
[7]; weekly treatment
  Best objective tumor response in Western patients: stable disease ≥12 weeks
